In ChEMBL document CHEMBL1121953, “Carbon-7 substituted actinomycin D analogues as improved antitumor agents: synthesis and DNA-binding and biological properties” (J Med Chem, 1982):
≈ marks a conversion by molar mass, not a printed value.

Tests used:
Homo sapiens = species: Homo sapiens; experiment: In vitro growth inhibitory activity against human lymphoblastic leukemia cells; type: functional; settings: read-out: ID50 (the source's name)
Procedure, shortened: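 CCRF-CEM human lymphoblastic leukemia cells in log-phase growth; compounds dissolved in Me₂SO, final growth medium 1% Me₂SO.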

[1] = In vitro growth inhibitory activity for effect on melting temperature of DNA was determined
Procedure, shortened: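 DNA thermal denaturation; ΔTm = Tm of DNA-drug complex minus Tm of DNA. Drug 1.4×10⁻⁴ M, DNA (P) 1.4×10⁻³ M in 0.01 M phosphate buffer pH 7.0 with 5×10⁻³ M EDTA and 5% dimethyl sulfoxide.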

P388 [2] = experiment: Antitumor activity against P-388 lymphocytic leukemia in CDF1 hybrid male mice measured as median survival time ( 0.15 mg/kg),ip; type: functional, Mus musculus
Procedure, shortened: (§1)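 Male CDF1 mice (18-23 g) were inoculated ip with 10⁶ P-388 cells on day 0. Drug was given ip in 10% dimethyl sulfoxide-saline on days 1, 5 and 9. Test solutions were kept at 0-4 °C, protected from light, and checked periodically for stability and homogeneity by TLC and HPLC. Read-out was survival, median survival time, increase in life span and tumor-free cures per 7 animals.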

P388 [3] = experiment: Antitumor activity against P-388 lymphocytic leukemia in CDF1 hybrid male mice measured as median survival time ( 0.6 mg/kg),ip; type: functional, Mus musculus; procedure, shortened: as §1
P388 [4] = experiment: Antitumor activity against P-388 lymphocytic leukemia in CDF1 hybrid male mice measured as median survival time ( 2.4 mg/kg),ip; type: functional, Mus musculus; procedure, shortened: as §1
P388 [5] = experiment: Maximum tolerated dose was compared to 7-(2,3-Epoxypropoxy)-actinomycin D against P-388 leukemia in mice(3 days); type: functional, Mus musculus
Procedure, shortened: (§2)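 Tumor-free male CDF1 mice (18-23 g) received a broad dose range ip in 10% dimethyl sulfoxide-saline, either on days 1, 5, 9 (three injections) or on 4 successive days (qd 1-4). Deaths were recorded over 21 days. MTD was the dose lethal to 10% (LD10), taken from a plot of log dose vs percent mortality. Average of two experiments.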

P388 [6] = experiment: Maximum tolerated dose was compared to 7-(2,3-Epoxypropoxy)-actinomycin D against P-388 leukemia in mice(4 days); type: functional, Mus musculus; procedure, shortened: as §2
P388 [7] = experiment: Antitumor activity against P-388 lymphocytic leukemia in CDF1 hybrid male mice measured as percent increase in lifespan(1.8 mg/kg),ip; type: functional, Mus musculus; procedure, shortened: as §1
P388 [8] = experiment: Number of mice with P-388 lymphocytic leukemia cured( 1.2 mg/kg),ip; 3/7; type: functional, Mus musculus; procedure, shortened: as §1
P388 [9] = experiment: Antitumor activity against P-388 lymphocytic leukemia in CDF1 hybrid male mice measured as median survival time ( 0.3 mg/kg),ip; type: functional, Mus musculus; procedure, shortened: as §1
P388 [10] = experiment: Number of mice with P-388 lymphocytic leukemia cured.( 1.8 mg/kg),ip; 3/7; type: functional, Mus musculus
P388 [11] = experiment: Antitumor activity against P-388 lymphocytic leukemia in CDF1 hybrid male mice measured as percent increase in lifespan( 2.4 mg/kg),ip; type: functional; settings: Mus musculus; procedure, shortened: as §1
P388 [12] = experiment: Antitumor activity against P-388 lymphocytic leukemia in CDF1 hybrid male mice measured as percent increase in lifespan( 0.15 mg/kg),ip; type: functional; settings: Mus musculus; procedure, shortened: as §1
P388 [13] = experiment: Minimum effective dose was determined compared to 7-(2,3-Epoxypropoxy)-actinomycin D against P-388 leukemia in mice(3 days); type: functional, Mus musculus; set-up: unit: mg/kg
Procedure, shortened: (§3)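 MED was the dose (mg/kg) giving a 40% increase in life span over control in mice bearing ip P-388 leukemia. Drug was given ip in 10% dimethyl sulfoxide-saline on a q4d 1, 5, 9 (three injections) or qd 1-4 (four injections) schedule.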

P388 [14] = experiment: Minimum effective dose was compared to 7-(2,3-Epoxypropoxy)-actinomycin D against P-388 leukemia in mice(4 days); type: functional, Mus musculus; procedure, shortened: as §3
P388 [15] = experiment: Number of mice with P-388 lymphocytic leukemia cured.( 0.15 mg/kg),ip; 0/7; type: functional, Mus musculus; procedure, shortened: as §1
P388 [16] = experiment: Antitumor activity against P-388 lymphocytic leukemia in CDF1 hybrid male mice measured as percent increase in lifespan( 0.3 mg/kg),ip; type: functional; settings: Mus musculus; procedure, shortened: as §1
P388 [17] = experiment: Number of mice with P-388 lymphocytic leukemia cured( 0.3 mg/kg),ip; 1/7; type: functional, Mus musculus; procedure, shortened: as §1
P388 [18] = experiment: Antitumor activity against P-388 lymphocytic leukemia in CDF1 hybrid male mice measured as percent increase in (1.2 mg/kg),ip; type: functional, Mus musculus; procedure, shortened: as §1
P388 [19] = experiment: Antitumor activity against P-388 lymphocytic leukemia in CDF1 hybrid male mice measured as percent increase in lifespan( 0.6 mg/kg),ip; type: functional; settings: Mus musculus; procedure, shortened: as §1
P388 [20] = experiment: Antitumor activity against P-388 lymphocytic leukemia in CDF1 hybrid male mice measured as median survival time (1.8 mg/kg),ip; type: functional, Mus musculus; procedure, shortened: as §1
P388 [21] = experiment: Number of mice with P-388 lymphocytic leukemia cured( 0.6 mg/kg),ip; 1/7; type: functional, Mus musculus; procedure, shortened: as §1
P388 [22] = experiment: Antitumor activity against P-388 lymphocytic leukemia in CDF1 hybrid male mice measured as median survival time ( 1.2 mg/kg),ip; type: functional, Mus musculus; procedure, shortened: as §1
P388 [23] = experiment: Number of mice with P-388 lymphocytic leukemia cured( 2.4 mg/kg),ip; 2/7; type: functional, Mus musculus; procedure, shortened: as §1

Work on `CCN(CC)C(=O)c1c2nc3c(C(=O)N(CC)CC)cc(OCC4CO4)c(C)c3oc-2c(C)c(=O)c1N` (stereo unspecified) yielded an IC50 (Homo sapiens) of 9 µg/mL (≈ 17.6 µM) and a DNA melting temperature shift (ΔTm) [1] of 0 °C.

`Cc1c2oc3c(C)c(OCC(O)CO)cc(C(=O)N[C@H]4C(=O)N[C@@H](C(C)C)C(=O)N5CCC[C@H]5C(=O)N(C)CC(=O)N(C)[C@@H](C(C)C)C(=O)O[C@H]4C)c3nc-2c(C(=O)N[C@H]2C(=O)N[C@@H](C(C)C)C(=O)N3CCC[C@H]3C(=O)N(C)CC(=O)N(C)[C@@H](C(C)C)C(=O)O[C@H]2C)c(N)c1=O` (stereo partly specified) gave a DNA melting temperature shift (ΔTm) [1] of 5.1 °C.

`Cc1c2oc3c(C)c(OCC4CO4)cc(C(=O)N[C@@H]4C(=O)N[C@H](C(C)C)C(=O)N5CCC[C@H]5C(=O)N(C)CC(=O)N(C)[C@@H](C(C)C)C(=O)O[C@@H]4C)c3nc-2c(C(=O)N[C@@H]2C(=O)N[C@H](C(C)C)C(=O)N3CCC[C@H]3C(=O)N(C)CC(=O)N(C)[C@@H](C(C)C)C(=O)O[C@@H]2C)c(N)c1=O` (stereo partly specified) showed an IC50 (Homo sapiens) of 0.009 µg/mL (≈ 0.00678 µM), an MST (P388 [2]) of 29 days and an MST (P388 [3]) of 41 days. It also gave an MST (P388 [4]) of 26 days, an MTD (P388 [5]) of 3.6 and an MTD (P388 [6]) of 1.6. The ILS (P388 [7]) was 300%, the Cure (P388 [8]) was 3 and the MST (P388 [9]) was 40 days. For the same compound, the Cure (P388 [10]) was 3, the ILS at 2.4 mg/kg (P388 [11]) was 136% and the ILS at 0.15 mg/kg (P388 [12]) was 164%. It also gave an MED (P388 [13]) of 0.05, an MED (P388 [14]) of 0.0375 and a Cure (P388 [15]) of 0. For the same compound, the ILS at 0.3 mg/kg (P388 [16]) was 263%, the Cure (P388 [17]) was 1 and the ILS (P388 [18]) was 291%. It also gave an ILS at 0.6 mg/kg (P388 [19]) of 255%, an MST (P388 [20]) of 44 days and a Cure (P388 [21]) of 1. The MST (P388 [22]) was 43 days and the Cure (P388 [23]) was 2.
